One molecule from ChEMBL document CHEMBL3867488 (ACS Med Chem Lett, 2016) can be followed below.

As usually defined, the pKi is the Ki on a negative log10 scale, so that one unit is a factor of ten. For orientation: pEC50 means the EC50 on a negative log10 scale, so that one unit is a factor of ten.

pEC50, pKi: −log10 of the molar value.

In data set [1] the target is T1, Oxysterols receptor LXR-beta (Homo sapiens) (UniProt P55055).
T1 sequence (whole entry): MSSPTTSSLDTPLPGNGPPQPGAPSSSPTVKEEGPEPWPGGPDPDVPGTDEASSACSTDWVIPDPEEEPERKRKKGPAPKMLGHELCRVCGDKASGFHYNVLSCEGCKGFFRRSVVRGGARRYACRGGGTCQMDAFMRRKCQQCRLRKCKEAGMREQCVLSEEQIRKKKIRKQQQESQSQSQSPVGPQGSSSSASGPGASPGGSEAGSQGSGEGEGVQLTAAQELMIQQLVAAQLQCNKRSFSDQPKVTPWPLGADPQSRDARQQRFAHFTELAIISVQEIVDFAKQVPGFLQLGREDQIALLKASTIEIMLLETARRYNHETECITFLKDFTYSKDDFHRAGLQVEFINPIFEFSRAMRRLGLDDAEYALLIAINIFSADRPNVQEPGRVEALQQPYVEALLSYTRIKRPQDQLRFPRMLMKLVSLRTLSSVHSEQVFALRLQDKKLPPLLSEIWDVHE
Description: Agonist activity at human LXR-beta expressed in African green monkey CV1 cells measured after 18 to 20 hrs by luciferase reporter gene assay relative to pan agonist 1-(2,4-difluorobenzyl)-2-oxo-6-(4-phenoxyphenyl)-4-(trifluoromethyl)-1,2-dihydropyridine-3-carbonitrile. It is filed as cell-based. The note with it: CV-1.

The target of data set [2] is Retinoic acid receptor RXR-alpha/oxysterols receptor LXR-beta (Homo sapiens, UniProt P55055). Description: Displacement of [3H]-24,25-epoxycholesterol from human LXRbeta/RXRalpha expressed in baculovirus infected Sf9 cells by scintillation proximity analysis. A digest of the protocol: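 Binding affinity measured using full-length LXRα–RXRα and LXRβ–RXRα heterodimers.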
Retinoic acid receptor RXR-alpha/oxysterols receptor LXR-beta, sequence (P19793 whole entry, one chain of several): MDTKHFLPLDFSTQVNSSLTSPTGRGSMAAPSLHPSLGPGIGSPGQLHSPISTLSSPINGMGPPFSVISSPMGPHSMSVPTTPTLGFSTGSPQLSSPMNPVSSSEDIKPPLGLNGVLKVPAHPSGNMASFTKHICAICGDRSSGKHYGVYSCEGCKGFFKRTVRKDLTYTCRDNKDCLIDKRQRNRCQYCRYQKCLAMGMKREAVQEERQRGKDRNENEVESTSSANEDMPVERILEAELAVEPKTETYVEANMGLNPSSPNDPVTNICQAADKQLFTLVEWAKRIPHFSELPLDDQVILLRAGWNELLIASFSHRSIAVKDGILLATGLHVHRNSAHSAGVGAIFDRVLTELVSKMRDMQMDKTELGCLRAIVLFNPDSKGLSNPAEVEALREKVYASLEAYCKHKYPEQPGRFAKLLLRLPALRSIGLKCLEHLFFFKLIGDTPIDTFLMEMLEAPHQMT
(In general: Loss of bound radioactivity is the signal in a displacement assay; it reports binding, not function.)

The target in data set [3] is T2, Oxysterols receptor LXR-alpha (Homo sapiens, UniProt Q13133).
T2 sequence (Q13133 whole entry): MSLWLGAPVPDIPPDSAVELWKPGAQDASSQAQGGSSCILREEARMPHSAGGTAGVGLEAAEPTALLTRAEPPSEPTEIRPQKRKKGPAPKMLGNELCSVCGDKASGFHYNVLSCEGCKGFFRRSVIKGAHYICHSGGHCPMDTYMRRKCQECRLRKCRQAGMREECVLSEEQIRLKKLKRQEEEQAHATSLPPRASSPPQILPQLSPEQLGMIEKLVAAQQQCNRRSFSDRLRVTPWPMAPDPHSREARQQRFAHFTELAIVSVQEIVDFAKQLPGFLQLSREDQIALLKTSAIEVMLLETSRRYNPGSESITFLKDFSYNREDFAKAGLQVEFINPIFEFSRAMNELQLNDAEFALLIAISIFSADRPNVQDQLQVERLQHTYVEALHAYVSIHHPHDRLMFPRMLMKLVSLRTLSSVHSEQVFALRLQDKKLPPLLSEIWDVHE
Description: Agonist activity at human LXR-alpha expressed in African green monkey CV1 cells measured after 18 to 20 hrs by luciferase reporter gene assay relative to pan agonist 1-(2,4-difluorobenzyl)-2-oxo-6-(4-phenoxyphenyl)-4-(trifluoromethyl)-1,2-dihydropyridine-3-carbonitrile. The note with it: CV-1, human; read-out: Efficacy. The format is cell-based.

The target of data set [4] is T1, Oxysterols receptor LXR-beta (Homo sapiens). Put plainly: Agonist activity at LXR-beta in human HeLa cells assessed as induction of ABCA1 by beta-galactosidase/luciferase reporter gene assay relative to control. The format is cell-based. A digest of the protocol: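 HeLa cells carrying endogenous LXRα and LXRβ receptors, transfected with an ABCA1 LXREx3 reporter construct; agonist-driven reporter induction measured.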
On the technique in general: Reporter assays use an easily measured gene product as a stand-in for the process of interest.

Data set [5] concerns the target T3, Oxysterols receptor LXR-beta (Homo sapiens, UniProt P55055).
T3 sequence (P55055 whole entry): T1 sequence (whole entry)
Description: Agonist activity at LXR-beta in human whole blood assessed as ABCA1 gene induction by measuring ABCA1 mRNA level after 4 hrs by SYBR-Green dye-based Q-PCR analysis. The format is tissue-based.

The target of data set [6] is T1, Oxysterols receptor LXR-beta (Homo sapiens). Put plainly: Agonist activity at LXR-beta in human whole blood assessed as ABCA1 gene induction by measuring ABCA1 mRNA level after 4 hrs by SYBR-Green dye-based Q-PCR analysis relative to pan agonist 2-(4-(5-(5-cyano-1-(2,4-difluorobenzyl)-6-oxo-4-(trifluoromethyl)-1,6-dihydropyridin-2-yl)thiophen-2-yl)-3-methylphenyl)acetic acid. The format is tissue-based.

The nature of data set [7]: Half life in cynomolgus monkey at 3 mg/kg, iv administered as 10 mins infusion by LC/MS/MS analysis. It is filed as ADME, organism-based, Macaca fascicularis. The note with it: in vivo.
Data set [8] concerns the target Alpha-1-acid glycoprotein 1 (Homo sapiens, UniProt P02763). Description: Binding affinity to human alpha-1-AGP at 1 uM measured after 4 hrs by equilibrium dialysis method relative to control. The format is ADME. The conditions noted are these: isolated protein, 4 h, 1 µM. On the technique in general: In equilibrium dialysis only unbound substance equilibrates across the membrane.

In the next data set the target is Albumin (Homo sapiens, UniProt P02768). Description: Binding affinity to human serum albumin at 1 uM measured after 4 hrs by equilibrium dialysis method relative to control. The format is ADME. The conditions noted are these: isolated protein, 4 h, 1 µM.
Albumin, sequence (P02768 whole entry): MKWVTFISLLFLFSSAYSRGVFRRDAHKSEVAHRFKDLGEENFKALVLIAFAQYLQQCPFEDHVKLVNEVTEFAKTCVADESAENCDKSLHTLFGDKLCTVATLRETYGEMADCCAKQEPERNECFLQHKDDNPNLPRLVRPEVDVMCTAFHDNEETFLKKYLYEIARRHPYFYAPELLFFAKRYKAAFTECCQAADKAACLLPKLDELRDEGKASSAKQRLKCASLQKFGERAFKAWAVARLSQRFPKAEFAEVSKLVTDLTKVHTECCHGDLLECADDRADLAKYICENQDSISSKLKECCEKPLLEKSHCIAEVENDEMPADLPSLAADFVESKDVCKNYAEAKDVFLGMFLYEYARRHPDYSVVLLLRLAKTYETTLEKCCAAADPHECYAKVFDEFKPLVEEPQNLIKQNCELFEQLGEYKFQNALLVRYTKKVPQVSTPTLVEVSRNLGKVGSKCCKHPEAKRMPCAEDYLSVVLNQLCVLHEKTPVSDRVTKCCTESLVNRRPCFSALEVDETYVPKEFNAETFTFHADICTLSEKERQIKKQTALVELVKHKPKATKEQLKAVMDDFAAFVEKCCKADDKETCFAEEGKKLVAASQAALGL
Data set [9] is described as follows: Agonist activity at LXR-beta in cynomolgus monkey whole blood assessed as ABCA1 gene induction by measuring ABCA1 mRNA level after 4 hrs by SYBR-Green dye-based Q-PCR analysis. The format is tissue-based. The note with it: Macaca fascicularis.
The test system of data set [10] is Cynomolgus monkey. Description: In vivo agonist activity at LXR-beta in cynomolgus monkey assessed as ABCG1 gene induction by measuring total RNA level at 1 mg/kg, po qd administered via gavage for 14 days measured after 5 to 6 hrs of last-dose relative to control. The format is functional, Macaca fascicularis. A digest of the protocol:
(§1)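 Cynomolgus monkeys dosed daily for 14 days. ABCG1 mRNA induction measured in blood cells on day 14 and expressed as fold change. Plasma drug concentration taken about 5 h post-dose. Plasma triglycerides also measured against baseline, with significance by ANOVA.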

Data set [11] in a line: Plasma concentration in cynomolgus monkey at 1 mg/kg, po qd administered via gavage for 14 days measured after 5 hrs of last-dose by LC/MS/MS analysis. The format is ADME, organism-based, Macaca fascicularis. Put shortly:
(§2)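 Cynomolgus monkeys dosed daily for 14 days. On day 14, plasma drug concentration was taken 5 h post-dose. Plasma triglycerides were expressed as % elevation over baseline, with significance tested by ANOVA (p < 0.05).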

Data set [12] in a line: Plasma concentration in cynomolgus monkey at 0.1 mg/kg, po qd administered via gavage for 14 days measured after 5 hrs of last-dose by LC/MS/MS analysis. It is filed as ADME, organism-based, Macaca fascicularis. A digest of the protocol:
as §2

A short description of data set [13]: Plasma concentration in cynomolgus monkey at 0.3 mg/kg, po qd administered via gavage for 14 days measured after 5 hrs of last-dose by LC/MS/MS analysis. The format is ADME, organism-based, Macaca fascicularis. A digest of the protocol: as §2
In data set [14] the test system is Cynomolgus monkey. Put plainly: In vivo agonist activity at LXR-beta in cynomolgus monkey assessed as ABCG1 gene induction by measuring total RNA level at 0.1 mg/ kg, po qd administered via gavage for 14 days measured 5 to 6 hrs post-dose. The format is functional, Macaca fascicularis. Put shortly: as §1
The nature of data set [15]: Effect on plasma triglyceride level in cynomolgus monkey at 0.3 mg/kg, po qd administered via gavage for 14 days measured after 24 hrs of last-dose relative to base line. The format is ADME, organism-based, Macaca fascicularis. The conditions noted are these: in vivo. Put shortly:
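Cynomolgus monkeys dosed for 14 days, with groups at 0.1, 0.3 and 1 mg/kg. Plasma triglycerides expressed as percent change over baseline, with significance by ANOVA. Plasma drug exposure sampled 5 h post-dose. ABCG1 induction in blood cells monitored in the same animals.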

The target of data set [16] is T1, Oxysterols receptor LXR-beta (Homo sapiens). Put plainly: Agonist activity at LXR-beta in human whole blood assessed as ABCG1 gene induction by measuring ABCA1 mRNA level after 4 hrs by SYBR-Green dye-based Q-PCR analysis relative to pan agonist 2-(4-(5-(5-cyano-1-(2,4-difluorobenzyl)-6-oxo-4-(trifluoromethyl)-1,6-dihydropyridin-2-yl)thiophen-2-yl)-3-methylphenyl)acetic acid. It is filed as tissue-based.

Alpha-1-acid glycoprotein 1, sequence (P02763 whole entry): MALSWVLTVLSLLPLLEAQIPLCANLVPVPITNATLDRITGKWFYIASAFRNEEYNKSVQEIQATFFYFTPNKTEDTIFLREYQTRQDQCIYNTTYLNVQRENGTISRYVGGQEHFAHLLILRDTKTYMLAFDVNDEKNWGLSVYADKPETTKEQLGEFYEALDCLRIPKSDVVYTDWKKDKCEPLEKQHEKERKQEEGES

On to `CC(C)(O)c1cn(-c2ccc(-c3cc(F)c(CO)c(S(C)(=O)=O)c3)cc2F)c(C(C)(C)c2c(Cl)cccc2Cl)n1` [BMS-852927], for which the Efficacy in data set [1] was 88%; in [4], 29%; in [6] it was 26%; in data set [16] it was 26%. For the same molecule, in [2], the pKi was 7.92. In addition, the Emax in data set [3] worked out at 20%. In addition, the pEC50 is 8.05 in data set [5] and 8.30 in data set [9]. Moreover, in [7], the t1/2 amounted to 12 h. For the same molecule, the PB in [8] worked out at 97.3%; on Albumin, 96.6%. The figures for the “fold change (FC)” value in the data set on Cynomolgus monkey [10] and in the data set on Cynomolgus monkey [14] were 11 and 4.7, respectively. Also, the concentration at 5 h in data set [11] amounted to 57 nM; in data set [12] it was 7.5 nM; in data set [13], 22 nM. The Activity in data set [15] is reported as 8%.
